# Laboratory results as given in ChEMBL document CHEMBL5108049, “Development and Characterization of Type I, Type II, and Type III LIM-Kinase Chemical Probes” (J Med Chem, 2022).
# Key:
# N1E-115 = experiment: Inhibition of neurite outgrowth in BMP7 stimulated mouse N1E-115 cells transfected with siFMR1 preincubated for 12 hrs followed by BMP7 stimulation for 24 hrs; format: functional, cell-based; details: dose 0.05-5 µM, time 36.0 hrs, DDE = dose-dependent effect
# Procedure, shortened: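 At 60 h, the medium was switched to 0.2% FBS containing inhibitor (0.05, 0.5 or 5 μM; DMSO stock) or DMSO for 12 h, then 10 ng/mL BMP7 was added for 24 h. The percentage of cells with neurites longer than one cell body was counted by microscopy, ≥100 cells per condition; mean + SD, N = 4.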
# LIM domain kinase 1 [1] = biological target: T1, LIM domain kinase 1 (Homo sapiens, UniProt P53667); experiment: Binding affinity to recombinant LIMK1 (330 to 637 residues) (unknown origin) expressed in baculovirus infected insect cells assessed as change in melting temperature at 10 uM by differential scanning fluorimetry
# Target sequence in this assay (P53667 whole entry, looked up, the tested form may be a part): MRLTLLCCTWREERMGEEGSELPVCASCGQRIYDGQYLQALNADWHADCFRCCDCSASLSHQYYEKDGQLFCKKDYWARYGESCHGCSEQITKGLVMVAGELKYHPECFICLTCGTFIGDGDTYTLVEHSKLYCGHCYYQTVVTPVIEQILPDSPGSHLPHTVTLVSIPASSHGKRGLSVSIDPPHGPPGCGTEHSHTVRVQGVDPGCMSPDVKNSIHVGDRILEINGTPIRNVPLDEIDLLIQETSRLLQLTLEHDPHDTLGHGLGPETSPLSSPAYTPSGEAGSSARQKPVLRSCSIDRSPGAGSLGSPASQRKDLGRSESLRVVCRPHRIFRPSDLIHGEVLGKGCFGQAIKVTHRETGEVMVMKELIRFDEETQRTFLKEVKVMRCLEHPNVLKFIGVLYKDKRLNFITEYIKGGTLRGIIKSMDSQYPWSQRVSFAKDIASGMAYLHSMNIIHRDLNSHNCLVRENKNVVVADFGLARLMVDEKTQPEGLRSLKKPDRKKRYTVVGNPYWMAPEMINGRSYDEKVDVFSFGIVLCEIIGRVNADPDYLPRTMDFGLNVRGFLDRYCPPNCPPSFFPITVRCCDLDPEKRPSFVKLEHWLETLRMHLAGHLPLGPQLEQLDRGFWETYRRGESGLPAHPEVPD
# LIM domain kinase 1 [2] = biological target: T1, LIM domain kinase 1; experiment: Inhibition of recombinant full length LIMK1 (330 to 637 residues) (unknown origin) expressed in HEK293T cells incubated for 2 hrs in presence of tracer K10 by NanoBRET assay; format: cell-based
# Target sequence in this assay (P53667 whole entry, the tested form may be a part): as the sequence (P53667 whole entry, looked up, the tested form may be a part) above
# LIM domain kinase 2 [3] = biological target: T2, LIM domain kinase 2 (Homo sapiens, UniProt P53671); experiment: Inhibition of recombinant full length LIMK2 (330 to 632 residues) (unknown origin) expressed in HEK293T cells incubated for 2 hrs in presence of tracer K10 by NanoBRET assay; format: cell-based
# Target sequence in this assay (P53671 whole entry, the tested form may be a part): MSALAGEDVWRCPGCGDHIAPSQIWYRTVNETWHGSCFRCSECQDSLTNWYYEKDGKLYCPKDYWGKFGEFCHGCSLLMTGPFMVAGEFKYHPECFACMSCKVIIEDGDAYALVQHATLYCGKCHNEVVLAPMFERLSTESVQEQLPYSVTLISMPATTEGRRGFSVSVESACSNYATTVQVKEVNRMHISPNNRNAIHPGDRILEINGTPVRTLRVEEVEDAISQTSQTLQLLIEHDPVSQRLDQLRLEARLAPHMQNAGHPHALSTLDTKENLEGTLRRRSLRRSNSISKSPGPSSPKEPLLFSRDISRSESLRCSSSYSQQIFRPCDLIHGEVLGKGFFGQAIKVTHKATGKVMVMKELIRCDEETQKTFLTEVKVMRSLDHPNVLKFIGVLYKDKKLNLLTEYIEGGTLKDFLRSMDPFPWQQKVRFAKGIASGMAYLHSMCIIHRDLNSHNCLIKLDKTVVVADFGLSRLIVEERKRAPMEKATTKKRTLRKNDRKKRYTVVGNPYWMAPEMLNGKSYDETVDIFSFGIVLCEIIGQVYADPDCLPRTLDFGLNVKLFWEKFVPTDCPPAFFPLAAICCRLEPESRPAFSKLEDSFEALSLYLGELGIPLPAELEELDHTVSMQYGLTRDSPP
# LIM domain kinase 2 [4] = biological target: T2, LIM domain kinase 2; experiment: Binding affinity to recombinant LIMK2 (330 to 632 residues) (unknown origin) expressed in baculovirus infected insect cells assessed as change in melting temperature at 10 uM by differential scanning fluorimetry
# Target sequence in this assay (P53671 whole entry, looked up, the tested form may be a part): as the sequence (P53671 whole entry, the tested form may be a part) above
Structure (SMILES),ΔTm (LIM domain kinase 1 [1]),IC50 (LIM domain kinase 1 [2]),IC50 (LIM domain kinase 2 [3]),ΔTm (LIM domain kinase 2 [4]),inhibition (N1E-115)
CC(C)C(=O)Nc1ncc(-c2cc(C(F)F)nn2-c2c(Cl)cccc2Cl)s1,–,–,–,–,Dde
CC(C)C(=O)Nc1ncc(C(=O)NCCN(Cc2ccccc2)C(=O)c2ccc(S(=O)(=O)Nc3ccccc3)cc2)s1,–,–,–,–,Dde
O=C(c1ccc(S(=O)(=O)Nc2ccccc2)cc1)N(CCc1cn(Cc2ccccc2)nn1)Cc1ccccc1,6.8 °C,472 nM,121 nM,12.3 °C,–
CCCCN(Cc1ccccc1)C(=O)c1ccc(S(=O)(=O)Nc2ccccc2)cc1,–,–,–,–,Dde
CN(Cc1ccccc1)C(=O)c1ccc(S(=O)(=O)NCCc2ccccc2)cc1,0.9 °C,–,–,0.1 °C,–
O=C(c1ccc(S(=O)(=O)Nc2ccccc2)cc1)N(CCc1ccccc1)Cc1ccccc1,8.6 °C,251 nM,92 nM,–,–

# Continued, in another order:
ΔTm (LIM domain kinase 1 [1]),IC50 (LIM domain kinase 1 [2]),IC50 (LIM domain kinase 2 [3]),ΔTm (LIM domain kinase 2 [4]),Structure (SMILES),inhibition (N1E-115)
4.5 °C,–,–,–,CN(Cc1ccccc1)C(=O)c1ccc(S(=O)(=O)Nc2ccccc2)cc1,–
0.9 °C,–,–,–,CN(Cc1ccccc1)C(=O)c1ccc(S(=O)(=O)Nc2cccc(Cl)c2)cc1,–
1.3 °C,–,–,3.2 °C,CN(CCc1ccccc1)C(=O)c1ccc(S(=O)(=O)Nc2ccccc2)cc1,–
